Measles CPE: protection of cells from measles virus | Measles virus-infected cells, CPE protection, absorbance | protection (pct of control), % at 4 µM | 140,000 tested, 1.5% active; in the data active means protection mostly above about 24%, no sharp cut-off; inactive means mostly below about 26%
PTK2B oligo ant: blocks oligomerization of human Pyk2 in cells | Q14289 | Q293 cells, Pyk2 FERM NanoBiT luminescence; hits give low values | z-score (the deposit names both 25 µM and 10 µM) | 99,000 tested, 0.83% active;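 active means Z-score of -3 or lower, scaled per plate to the spread of control and sample wells; inactive means z-score above -3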;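 further: negative z-score means lost luminescence so less FERM oligomerization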
HIV Rev-RRE inh: disrupts HIV-1 Rev binding to RRE RNA | Rev peptide-RRE RNA binding, FRET | AID 704 | inhibition, % at 8 µM | 97,000 tested, 0.79% active;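 active means inhibition above the screen-wide mean plus 3 SD, cut at about 35% in these data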;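 further: 0% = median DMSO wells and 100% = median Neomycin B control wells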
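assay system = Cy5-tagged RRE RNA duplex with fluorescein-tagged Rev peptide | incubation = 5 + 15 min at 25 °C | also added = labelled Rev peptide | measure = % inhibition of FRET ratio versus controls | benchmarks = DMSO wells as 0% and neomycin B wells as 100% inhibition | measured by = FRET fluorescence readout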
Cav32 inh: blocks human Cav3.2 T-type calcium channel; Cav3.2-expressing cells, Fluo-4 calcium fluorescence FDSS; hits give low values; O95180; 100,000 tested, 4% active; B-score at 10 µM;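 active means single-dose well whose peak fluorescence ratio is a statistical outlier from its plate by either plate-standardised score or position-corrected B-score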
DAT uptake mod: human DAT dopamine uptake with cocaine, either direction. Q01959. LLC-PK1 hDAT cells, [14C]-dopamine uptake with cocaine IC80; actives deviate in either direction. B-score at 10 µM. 110,000 tested, 1.3% active. AID 449768;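 active means Z score or B-score, a plate-position-corrected score, falls beyond the plate's 99.7% confidence bounds, in either direction; inactive means both scores lie inside the 99.7% bounds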;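 further: scored against the spread of the other compound wells on the same plate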
Target sequence (Q01959 whole entry, looked up): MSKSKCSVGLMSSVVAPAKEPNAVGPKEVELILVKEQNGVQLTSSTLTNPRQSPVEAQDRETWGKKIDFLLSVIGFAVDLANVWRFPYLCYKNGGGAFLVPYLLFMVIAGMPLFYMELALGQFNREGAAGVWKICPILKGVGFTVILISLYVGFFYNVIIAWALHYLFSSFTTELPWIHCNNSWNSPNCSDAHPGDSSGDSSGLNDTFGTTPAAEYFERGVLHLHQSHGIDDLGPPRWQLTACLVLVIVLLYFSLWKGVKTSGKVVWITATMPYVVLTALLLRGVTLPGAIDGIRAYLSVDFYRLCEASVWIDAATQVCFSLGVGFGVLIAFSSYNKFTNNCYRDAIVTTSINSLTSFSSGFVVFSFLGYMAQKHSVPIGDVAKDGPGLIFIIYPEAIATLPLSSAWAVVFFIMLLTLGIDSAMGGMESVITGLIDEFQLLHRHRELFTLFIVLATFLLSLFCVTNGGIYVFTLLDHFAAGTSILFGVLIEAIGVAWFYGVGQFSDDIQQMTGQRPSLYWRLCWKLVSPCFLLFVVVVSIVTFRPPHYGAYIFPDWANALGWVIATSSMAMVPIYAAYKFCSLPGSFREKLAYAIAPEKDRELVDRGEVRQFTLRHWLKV
Phagocytosis inh: macrophage phagocytosis inhibition; J774A.1 macrophage IgG-bead phagocytosis, imaging; inhibition, % at 5 µM; 110,000 tested, 0.07% active;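 active means inhibition above the mean of the plate negative controls plus 5 SD, cut at about 13% in these data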;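 further: phagocytic index as fraction of beads internalized from green versus red external bead signal; plate controls were DMSO negative control for no effect and cytochalasin-D positive control for full effect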
The depositor's hits bear a star; x = not tested or not shown. Compounds with a hit are over-represented: about 5.9% of the library has one in this group of screens.

SMILES	Measles CPE	PTK2B oligo ant	HIV Rev-RRE inh	Cav32 inh	DAT uptake mod	Phagocytosis inh
O=c1cc(-c2ccccc2)[nH]n1-c1nc2ccccc2[nH]1	1	0.15	-2	-5.6*	-1.4	1
Cn1c(CNC(=O)c2cccs2)nnc1SCC(=O)Nc1ccccc1	5	x	x	x	x	-2
O=C1NC[C@@H](Cc2cccc3ccccc23)N(CC2(c3ccccc3)CC2)C1=O	x	x	x	-0.014	0.64	x
CSc1ccc(C2C(C#N)=C(N)Oc3c2ccc(=O)c2c(C)oc(C)c32)cc1 (stereo not given)	4	-0.77	43*	-1.5	0.34	-1
Cc1ccc(NC(=O)c2cccc(S(=O)(=O)N(C)c3ccccc3)c2)cc1S(=O)(=O)N1CCOCC1	22	x	x	x	x	-9
COc1ccc(-n2c(Cc3ccccc3)nnc2SCc2ccc([N+](=O)[O-])cc2)cc1	4	x	x	x	x	2
Cc1ccc(/C=C/c2nc3ccccc3s2)s1	20	0.09	23	-0.95	-0.2	-1
CCOC(=O)C1=NN(c2ccc(OC)cc2)C(c2ccccc2)CC1=O (stereo not given)	22	-1.3	3	-0.51	-8.6*	x
CCOc1ccccc1C1C(C(=O)OC)=C(N)OC2=C1C(=O)CCC2 (stereo not given)	5	1.6	x	-1.7	-0.59	2
O=C(c1ccc(Cl)c(Cl)c1)N(Cc1ccco1)c1ccc(O)cc1	7	-2.1	7	-7.4*	1.3	3
Cc1ccccc1N/C(SCc1ccc(Cl)cc1)=C(/C#N)C(=O)NCc1ccco1	26	-0.44	11	-5.5*	0.41	0
O=C(c1ccc(Br)cc1)c1cc([N+](=O)[O-])ccc1N1CCCCC1	2	-0.49	1	-3.6*	-1.2	x
C#CCn1c(S(=O)(=O)Cc2ccc(OC)cc2)nc(-c2ccccc2)c1-c1ccccc1	13	-3*	10	-5.1*	-0.095	x
Cc1noc(C)c1S(=O)(=O)Nc1ccc(O)c2c(=O)cc(-c3ccccc3Cl)oc12	x	x	x	-3.9	-0.33	x
Cc1cnn(C(=O)c2cc(-c3ccccc3)nc3ccccc23)c1	7	-0.67	4	-0.49	-0.94	1
N#Cc1c(N2CCCCC2)nc(N)c2c(N)nc3c(c12)CC(c1ccccc1)O3 (stereo not given)	7	-1.8	31	-0.83	2.1	x
Cc1cc(NC(=S)NC(=O)c2ccccc2)ccc1-c1cc2ccccc2oc1=O	6	x	x	x	x	x
Cc1nnc(SCC(=O)Nc2ccc(-c3nc4ccccc4s3)cc2)s1	14	x	x	x	x	x
Cc1ccc(-c2nnn(CC(=O)N(Cc3ccco3)C(C(=O)NC(C)(C)C)c3cccs3)n2)o1 (stereo not given)	4	-0.19	2	-6.3*	0.16	x
O=C(CSc1ncnc2sc3c(c12)CCCC3)N1CCC(c2noc3ccc(F)cc23)CC1	7	0.9	9	-2	0.4	2
CCOC(=O)c1[nH]c2ccccc2c1NC(=O)c1ccc(S(=O)(=O)N2CCCC2)cc1	21*	x	x	x	x	x
CCOc1ccc(C2Sc3ccccc3NC3=C2C(=O)OC3)cc1 (stereo not given)	8	-2.6	19	-4.1*	-0.092	-2
Cc1nn(-c2ccccn2)c2c1C(c1ccccn1)C1=C(CCCC1=O)N2 (stereo not given)	6	x	1	1.2	1.7	-1
CCc1ccccc1N(CC)C(=O)CCc1nc(-c2ccc(C)cc2)no1	7	-3*	5	-2.8	1.1	2
O=C(CSc1ccc2ccccc2c1)Nc1nc2ccccc2[nH]1	42*	x	x	x	x	x
SMILES	Measles CPE	PTK2B oligo ant	HIV Rev-RRE inh	Cav32 inh	DAT uptake mod	Phagocytosis inh
O=C(O)C1=C[C@H](c2cccs2)C[C@H](OCc2ccc(CO)cc2)O1	x	x	x	0.34	-1.7	x
COc1cc(C(=O)OCC(=O)c2cc(C)n(C)c2C)cc(NC(=O)c2ccco2)c1OC	53*	-0.34	-6	-2	-1.1	-1
O=C(CSc1nnc(-c2ccc(OC(F)F)cc2)o1)NCc1cccs1	15	0.87	5	-0.56	-0.12	0
Cc1ccccc1/C(N)=N/O	2	x	x	x	x	-8
COc1ccc(-n2c(Cc3cccn3C)nnc2SCC(=O)Nc2ccc(Cl)cc2)cc1	19	x	4	-4.5*	-0.25	2
CC(C)(C)OC(=O)N1CCC2(CC1)Oc1ccc(F)cc1C(=O)C21CC(c2ccccc2)=NO1 (stereo not given)	x	x	x	-1.3	0.033	x
Cc1nn(CC(=O)Nc2ccc(Cl)cn2)c(C)c1Br	4	x	x	x	x	-5
CC(NC(=O)NC1CCCCC1)C(c1cccs1)N1CCN(Cc2ccccc2)CC1 (stereo not given)	9	x	0	-3.4	0.38	-1
CCCCN(C)C(=O)C1CCC(=O)N(c2cc(OC)c(OC)c(OC)c2)C1c1ccc(OC)cc1 (stereo not given)	3	0.32	3	1.1	-8.4*	x
